The values below come from ChEMBL document CHEMBL1124764, “Cytotoxicity and antitumor activity of some tetrahedral bis(diphosphino)gold(I) chelates” (J Med Chem, 1990).

The subject of assay [1] is B16. As to the kind of experiment: In vitro concentration which inhibits cloning efficiency of B16 melanoma cells by 50% on a 2-h exposure was determined. Format: functional, cell-based, Mus musculus. In a few lines:
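Clonogenic assay with B16 melanoma cells grown in monolayer culture. Cells were exposed to drug for 2 h, either in medium containing 10% fetal calf serum or in serum-free medium, and then cloned. IC50 is the concentration cutting cloning efficiency by 50%.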

Assay [2] deals with P388. The assay is described as follows: In vivo maximum increase in lifespan produced in mice bearing ip P388 leukemia. Format: functional, organism-based. The note with it: Mus musculus. Summed up:
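B6D2F1 mice were inoculated ip with 10⁶ P388 leukemia cells. Complexes in DMA or ethanol plus saline (Cremophor-EL if precipitating) were given ip in 0.5 mL on days 1–5, starting 24 h after inoculation, at five log-spaced doses. Untreated and cisplatin controls were included. Mice were monitored daily for 45 days. ILS = % increase in median survival versus untreated controls, at MTD; >30% counted as active.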

Assay [3] has as its system P388. As to the kind of experiment: In vivo maximally tolerated dose for B6D2F1 mice on an ip P388 leukemia every day for 5 days regimen. Format: functional, organism-based. The note with it: Mus musculus. Summed up:
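B6D2F1 mice inoculated ip with 10⁶ P388 leukemia cells. Complex in DMA or ethanol plus saline, with Cremophor-EL if needed, 0.5 mL, freshly made. Given ip days 1–5 starting 24 h after inoculation, at five log-spaced doses to find the MTD. Groups of six; untreated and cisplatin controls. Mortality checked daily for 45 days; end points MST and ILS.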

The subject of another assay is M5076. The assay is described as follows: In vivo maximum increase in lifespan produced in mice bearing M5076 reticulum cell sarcoma implanted tumor. The note with it: Mus musculus. Format: functional. In a few lines:
(§1)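 M5076 sarcoma or B16 melanoma was maintained by serial transplantation in syngeneic mice and implanted ip. B6D2F1 mice received complexes ip daily for 10 days at five log-spaced doses encompassing the MTD. Activity was scored as increase in median lifespan versus untreated controls, at MTD; >25% ILS counted as active.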

The test system of a further assay is Mus musculus. As to the kind of experiment: In vivo maximally tolerated dose for B6D2F mice on an every day ip for 10 days regimen. Format: functional, organism-based. Summed up:
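B6D2F1 mice with ip-implanted M5076 reticulum cell sarcoma or B16 melanoma, kept by serial transplant in syngeneic mice. Complex dissolved in minimal DMA or ethanol plus equal saline, with Cremophor-EL if it precipitated. Made just before use and given ip daily for 10 days at five log-spaced doses spanning the MTD. Activity judged by median lifespan prolongation.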

Assay [4] can be described thus: (§2) In vivo maximum increase in lifespan produced in mice bearing ip B16 melanoma implanted tumor. Format: organism-based. In a few lines:
as §1

For assay [5], the system named is B16. The assay is described as §2. Format: functional, organism-based. The note with it: Mus musculus. In a few lines: as §1

Broadly, the IC50 is the concentration at which inhibition is half-maximal. A low value points to greater potency. In the assay with B16 [1], “Bis [1,2-bis(diphenylphosphino)ethane] gold (I) Nitrate [listing 1 of 2 here]” displayed an IC50 of 4 µM.

Usually ILS stands for how much longer treated animals lived than controls. High values mean a large benefit in survival, low ones a small benefit in survival. Substance “Bis [1,2-bis[bis(5-H-dibenzophospholyl)ethane] gold (I) Nitrate” yielded an ILS with P388 [2] of 61%. This substance also returned an MTD (uM day-1 kg-1) with P388 [3] of 4.

In the case of “Bis [1,2-bis(diphenylphosphino)ethene] gold (I) Chloride [listing 1 of 2 here]”, the increase in life span (ILS) in the assay on M5076 stood at 69%; in the assay on P388 [2], 92%; in assay [4], 35%. Besides, the MTD (uM day-1 kg-1) in the assay on Mus musculus and with P388 [3] was 2 in each case.

Consider “Bis [1,2-bis(dipyridine-2-ylphosphino)ethane] gold (I) Chloride Hydrate; chloride”, for which the increase in lifespan (ILS) in the assay with P388 [2] stood at 75%; in assay [4] it was 43%. The MTD (uM day-1 kg-1) in the assay with Mus musculus and in the assay with P388 [3] was 8 throughout.

Take “Bis [1,2-bis(diphenylphosphino)ethane] gold (I) 2-hydroxy-1-ethane sulphonate”: the increase in lifespan (ILS) in the assay on P388 [2] amounted to 78%. In addition, the MTD (uM day-1 kg-1) with P388 [3] worked out at 2.

As for “Bis [1,2-bis(dipyridine-4-ylphosphino)ethane] gold (I) Chloride Hydrate; chloride”, the MTD (uM day-1 kg-1) was determined as 4 in the assay on Mus musculus and 6 in the assay with P388 [3].

With “Bis [(1-diphenylphosphino, 2-diethyl) ethane] gold (I) Chloride [listing 1 of 2 here]”, the figures for the increase in lifespan (ILS) in the assay with M5076 and in the assay on P388 [2] were 46% and 54%, respectively. For the same substance, the values for the MTD (uM day-1 kg-1) in the assay on Mus musculus and with P388 [3] were 2 and 4, respectively.

The substance “Bis [1,2-bis(diphenylphosphino)ethane] gold (I) Chloride Hydrate [listing 1 of 2 here]” yielded a half-inhibitory concentration (IC50) in the assay on B16 [1] of 4.5 µM.

Substance “Bis [1-dipphenyl,2-phenylmethylphosphino)ethane] gold (I) Chloride Hydrate; chloride” gave an ILS with P388 [2] of 65%. Further, the values for the MTD (uM day-1 kg-1) in the assay with Mus musculus and in the assay with P388 [3] were 2 and 3, respectively.

As to “Bis [1,2-bis(diphenylphosphino)ethane] gold (I) Bromide Hydrate”, the ILS with P388 [2] stood at 83%. For the same substance, the MTD (uM day-1 kg-1) with P388 [3] was determined as 2.

Regarding CISPLATIN, the values for the ILS (in the assay on M5076; in the assay with P388 [2]; in assay [4]) were 103%, 125% and 75%, respectively. Besides, the MTD (uM day-1 kg-1) in the assay with Mus musculus was 5; in the assay with P388 [3] it was 7.

In the assay on B16 [1], “Bis [1,2-bis(diphenylphosphino)propane] gold (I) Chloride [listing 1 of 2 here]” returned an IC50 of 0.6 µM.

For the substance “Bis [1,2-bis[bis(3-fluorophenyl)phosphino)ethane] gold (I) Chloride”, the ILS in the assay with P388 [2] worked out at 55%. This substance also registered an MTD (uM day-1 kg-1) in the assay with P388 [3] of 10.

In the case of “Bis [1,2-bis(diphenylphosphino)ethane] gold (I) Chloride Hydrate [listing 2 of 2 here]”, the increase in life span (ILS) in the assay on M5076 came out at 57%; in the assay on B16 [5], 38%; with P388 [2], 83%. For the same substance, the MTD (uM day-1 kg-1) in the assay on Mus musculus is 2; with P388 [3] it was 3.

In the assay with P388 [2], “Bis [1,2-bis[bis(4-fluorophenyl)phosphino)ethane] gold (I) Chloride” came in with an ILS of 50%. The substance also yielded an MTD (uM day-1 kg-1) in the assay on P388 [3] of 3.

In the assay with B16 [1], “Bis [(1-diphenylphosphino, 2-diethyl) ethane] gold (I) Chloride [listing 2 of 2 here]” returned an IC50 of 5 µM.

The substance “Bis [1,2-bis(diphenylphosphino)ethene] gold (I) Chloride [listing 2 of 2 here]” had an IC50 with B16 [1] of 2 µM.

Take “Bis [1,2-bis(diphenylphosphino)propane] gold (I) Chloride [listing 2 of 2 here]”: the increase in life span (ILS) in the assay with M5076 came out at 116%; in the assay with P388 [2] it was 89%; in assay [4], 34%. The results for the MTD (uM day-1 kg-1) in the assay with Mus musculus and in the assay on P388 [3] were 2 and 3, respectively.

On to “Bis [1,2-bis(diphenylphosphino)ethane] gold (I) Iodide Hydrate”, for which the figures for the increase in life span (ILS) with M5076 and with P388 [2] were 52% and 150%, respectively. For the same substance, the MTD (uM day-1 kg-1) with Mus musculus and with P388 [3] was 2 each time.

As for “Bis [1,2-bis(diphenylphosphino)ethane] gold (I) Nitrate [listing 2 of 2 here]”, the increase in lifespan (ILS) in the assay with P388 [2] worked out at 90%. In addition, in the assay on P388 [3], the MTD (uM day-1 kg-1) was determined as 3.

“Bis [1,2-bis(diphenylphosphino)ethane] gold (I) Methanesulfonate”: the ILS with P388 [2] is 81%. Moreover, the MTD (uM day-1 kg-1) in the assay on P388 [3] is 2.
